# Results pooled from the literature.
# Protocols differ between the studies behind these lines.
# Observed: cell growth or viability
Compound,cell line,assay,setting,measurement,value
Cc1ncsc1-c1ccc([C@H](C)NC(=O)[C@@H]2C[C@@H](O)CN2C(=O)[C@@H](NC(=O)CCCCCCCS(=O)(=O)NC(=O)c2nc(N3CCc4cccc(C(=O)Nc5nc6ccccc6s5)c4C3)ccc2-c2cc(C#N)n(CC34CC5CC(CC(C5)C3)C4)c2C)C(C)(C)C)cc1,MOLT-4,MTS,48 h,IC50,0.0202 µM
Nc1nc(S)nc(O)c1N=Cc1cn(-c2ccccc2)nc1-c1ccccc1,Jurkat,,48 h,CC50,17.3 µM
Cc1c(-c2ccc(N3CCc4cccc(C(=O)Nc5nc6ccccc6s5)c4C3)nc2C(=O)O)cnn1CC12CC3CC(CC(C3)C1)C2,MOLT-4,MTS,48 h,IC50,0.0021 µM
O=c1[nH]ncc(NN=Cc2cn(-c3ccccc3)nc2-c2cc3ccccc3oc2=O)c1Cl,Jurkat,,48 h,CC50,> 40 µM
N#CSCCCCOc1ccc2c(-c3ccccc3)cc(=O)oc2c1,MIA PaCa-2,SRB,,GI50,28 µM
FC(F)(F)c1cc(OCc2cc(-c3ccccc3)no2)c2ccccc2n1,LN-229,MTS,72 h,IC50,32.1 µM
Cc1ncsc1-c1ccc([C@H](C)NC(=O)[C@@H]2C[C@@H](O)CN2C(=O)[C@@H](NC(=O)CCCCCCCCCCS(=O)(=O)NC(=O)c2nc(N3CCc4cccc(C(=O)Nc5nc6ccccc6s5)c4C3)ccc2-c2cnn(CC34CC5CC(CC(C5)C3)C4)c2C)C(C)(C)C)cc1,MOLT-4,MTS,48 h,IC50,0.0341 µM
Nc1nc(S)nc(O)c1N=Cc1cn(-c2ccccc2)nc1-c1ccc(Cl)cc1,Jurkat,,48 h,CC50,> 20 µM
Cc1nc(Nc2ncc(C(=O)Nc3c(C)cccc3Cl)s2)cc(N2CC[C@H](O)C2)n1,SU-DHL-2,ATP luminescence,"10 µM, 72 h",inhibition,33%
O=C(C[C@@H](C(F)F)n1ccc(F)n1)N1CCC(O)(Cn2cnc3c(cnn3-c3ccc(F)cc3)c2=O)CC1,LNCaP,CCK-8,0.1235 µM,viability,18.3%
Cc1c(Cl)c(=O)oc2cc(OCCCCSC#N)ccc12,MIA PaCa-2,SRB,,GI50,8.2 µM
C[C@H](Nc1ccc2c(c1)OCCn1cc(N3C(=O)OC[C@H]3C(F)F)nc1-2)C(N)=O,TCC-SUP,ATP luminescence,5 days,EC50,0.0516 µM
Cc1ncsc1-c1ccc([C@@H](C)NC(=O)[C@H]2C[C@H](O)CN2C(=O)[C@H](NC(=O)CCCCNC(=O)C23CC4CC(CC(Cn5ncc(-c6ccc(N7CCc8cccc(C(=O)Nc9nc%10ccccc%10s9)c8C7)nc6C(=O)O)c5C)(C4)C2)C3)C(C)(C)C)cc1,MOLT-4,MTS,48 h,IC50,> 1 µM
